Results pooled from the literature.
Lines come from different studies, so protocols differ.
Cell line: PC-9
Observed: cell growth or viability
Time: 72 h

CCCCNC(=O)Nc1nc2cc(-c3ccc4ncn(Cc5ccccc5)c(=O)c4c3)ccc2s1  IC50 (MTT): > 20 µM
COc1ccc(NC(=O)NCc2cn(Cc3ccc(C)cc3)nn2)cc1  viability (CCK-8; 20 µM): 105%
COc1ccc(C(=O)Nc2nc3cc(-c4ccc5ncn(Cc6ccccc6)c(=O)c5c4)ccc3s2)cc1  IC50 (MTT): > 20 µM
O=C(NCc1cn(Cc2ccc(Cl)cc2)nn1)Nc1ccc(Cl)cc1  viability (CCK-8; 20 µM): 83.2%
Cc1ccccc1Cn1cc(-c2cccc(NC(=O)Nc3ccc(F)cc3)c2)nn1  viability (CCK-8; 20 µM): 88.9%
O=C(Nc1nc2cc(-c3ccc4ncn(Cc5ccccc5)c(=O)c4c3)ccc2s1)c1ccccc1  IC50 (MTT): > 20 µM
O=C(Nc1ccc(-c2cn(Cc3ccc(Cl)cc3)nn2)cc1)Nc1ccccc1Br  viability (CCK-8; 50 µM): 103%
COc1ccc(NC(=O)Nc2nc3cc(-c4ccc5ncn(CCN6CCOCC6)c(=O)c5c4)ccc3s2)cc1  IC50 (MTT): > 20 µM
O=C(Nc1cccc(-c2cn(Cc3ccc(Cl)cc3)nn2)c1)Nc1ccccc1Br  viability (CCK-8; 50 µM): 107%
COc1ccc(NC(=O)Nc2ccc(-c3cn(Cc4ccc(Br)cc4)nn3)cc2)cc1  viability (CCK-8; 50 µM): 96.4%
O=C(Nc1cccc(-c2cn(Cc3ccc(Br)cc3)nn2)c1)Nc1ccccc1Br  viability (CCK-8; 20 µM): 128%
COc1ccc(NC(=O)NCc2cn(Cc3ccccc3C)nn2)cc1  viability (CCK-8; 20 µM): 94.4%
COc1ccc(N(Cc2csc(-c3ccccc3)n2)C(=O)CCCCCC(=O)NO)cc1  IC50 (MTT): 0.53 µM
O=C(Nc1ccc(Cl)cc1)Nc1ccc(-c2cn(Cc3ccc(Br)cc3)nn2)cc1  viability (CCK-8; 20 µM): 71.5%
COc1ccc(NC(=O)Nc2cccc(-c3cn(Cc4ccc(C)cc4)nn3)c2)cc1  viability (CCK-8; 50 µM): 92.6%
O=C(Nc1ccc(Cl)cc1)Nc1nc2cc(-c3ccc4ncn(CCN5CCOCC5)c(=O)c4c3)ccc2s1  IC50 (MTT): > 20 µM
COc1ccc(NC(=O)Nc2ccc(-c3cn(Cc4ccc(C)cc4)nn3)cc2)cc1  viability (CCK-8; 50 µM): 96%
O=C(NCc1cn(Cc2ccc(Cl)cc2)nn1)Nc1ccccc1Br  viability (CCK-8; 20 µM): 94.5%
O=C(Nc1ccc(F)cc1)Nc1nc2cc(-c3ccc4ncn(CC(=O)N5CCOCC5)c(=O)c4c3)ccc2s1  IC50 (MTT): > 20 µM
COc1ccc(N(Cc2csc(-c3ccc(Br)cc3)n2)C(=O)CCCCCC(=O)NO)cc1  IC50 (MTT): 1.86 µM
